Assay outcomes as filed in PubChem BioAssay.
PG9 binder = PG9 antibody binding by small molecule; TR-FRET gp120-PG9 antibody binding; inhibition, % at 6.7 µM; hit rate 0.43% among 360,000; AID 624416; in the data active = inhibition above about 8.5%
TbMetRS inhib = blocks T. brucei methionyl-tRNA synthetase activity | inhibition, % at 11.9 µM | hit rate 0.4% among 360,000 | purified T. brucei MetRS, ATP depletion, Kinase-Glo luminescence | AID 624268;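 active = inhibition above a per-plate cutoff of the control wells' mean inhibition plus 3 SD, cut at about 5.5% in these data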;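 note: 0% = DMSO wells median and 100% = median of wells with control inhibitor compound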
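Dosing: 11.9 µM compound single dose, 0.9% DMSO; Assay system: purified T. brucei MetRS enzyme; Measured by: Kinase-Glo luciferase luminescence reporting remaining unconsumed ATP; Schedule: 15 min plus 2 h at 25 °C.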
Rev-erbA mod = modulates human Rev-erb alpha binding to DNA | hit rate 0.79% among 370,000 | P20393 | activity, % at 10 µM | AID 1259318 | Rev-erbα–FITC-DNA binding, fluorescence polarization, 90 min;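 active = activity above about 14%, limit read from the data; passing the limit was not always enough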;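 note: 0% = DMSO wells with 35 nM protein and 100% = DMSO wells with 750 nM protein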
Target sequence (P20393 whole entry, looked up): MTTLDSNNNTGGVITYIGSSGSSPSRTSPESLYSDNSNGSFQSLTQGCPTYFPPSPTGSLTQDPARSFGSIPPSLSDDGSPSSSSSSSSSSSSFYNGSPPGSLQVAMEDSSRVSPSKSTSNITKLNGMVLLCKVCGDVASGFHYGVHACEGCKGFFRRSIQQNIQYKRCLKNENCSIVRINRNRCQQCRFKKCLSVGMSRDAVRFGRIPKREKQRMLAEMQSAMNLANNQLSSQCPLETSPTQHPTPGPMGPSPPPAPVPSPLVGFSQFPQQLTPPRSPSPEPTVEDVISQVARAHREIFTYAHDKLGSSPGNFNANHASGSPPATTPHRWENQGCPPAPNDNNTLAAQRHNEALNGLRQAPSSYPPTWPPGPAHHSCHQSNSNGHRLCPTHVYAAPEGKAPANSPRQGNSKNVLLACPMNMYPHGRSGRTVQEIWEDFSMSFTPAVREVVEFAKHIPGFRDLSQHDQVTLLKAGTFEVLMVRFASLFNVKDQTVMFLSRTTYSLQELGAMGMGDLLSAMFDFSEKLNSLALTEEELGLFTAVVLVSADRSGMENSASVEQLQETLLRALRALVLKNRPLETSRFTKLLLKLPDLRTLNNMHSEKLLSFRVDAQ
Rin1 Abl inh = inhibitors of human Rin1-Abl protein interaction; P00519+Q13671; TR-FRET Rin1/Abl binding, biochemical; inhibition, % at 7.35 µM; hit rate 0.4% among 360,000; AID 588664; in the data active = inhibition above about 5%, passing the limit was not always enough
* marks the source's active call; other numbers are inactive results; · = no result shown. Compounds with a hit are over-represented: about 1.8% of the library has one in this group of screens.

SMILES | PG9 binder | TbMetRS inhib | Rev-erbA mod | Rin1 Abl inh
O=C1NC(=S)S/C1=C\c1ccc(SCc2ccco2)o1 | · | 1 | · | 12*
O=C1C=CC(=O)c2c(O)c(CO)c(CO)c(O)c21 | -2 | 0 | -46 | 20*
CO/N=C(\c1nonc1N)N1CCN(c2ccc([N+](=O)[O-])cc2Cl)CC1 | -3 | 7.0* | 1 | -1
N#Cc1ccc(NC(=O)Cn2cnc([N+](=O)[O-])c2)cc1 | 0 | -1 | -4 | 2
O=C(Nc1ccccc1-c1nc2ccccc2s1)c1cccnc1Cl | 11* | -1 | 24 | -1
O=C(CCNC(=O)c1ccccc1)NCCCc1ccccc1 | 0 | 0 | 2 | 1
CCn1c(=O)c(CCC(=O)N2CCN(c3ccccn3)CC2)c(C)c2c(C)nn(-c3cccc(C)c3)c21 | -2 | 0 | -1 | -3
CCn1c(=O)c(C(=O)Nc2ccccc2F)c(O)c2ccccc21 | 0 | -1 | 11 | 2
C(=N\Nc1nc2ccccc2[nH]1)/c1ccccn1 | -2 | -2 | 7 | 2
O=c1c(O[C@@H]2O[C@H](CO)C(O)C2O)c(-c2ccc(O)c(O)c2)oc2cc(O)cc(O)c12 (some centres not stated) | · | 0 | · | 7
COc1ccc2[nH]c3c4c(ccc3c2c1)C(=O)C=CC4=O | 10* | 1 | -3 | 1
COc1ccc(CCNC(=O)CCc2nc3sc4c(c3c(=O)[nH]2)CCCC4)cc1 | 7 | 0 | 0 | 2
COc1ccc(CCN(C(=S)Nc2ccccc2)C2CC(=O)N(c3ccccc3)C2=O)cc1 (configuration not stated) | -2 | 16* | 4 | 2
COC(=O)c1nn(-c2cccc(C(F)(F)F)c2)c(=O)cc1Sc1ccccn1 | 8.7* | 0 | -1 | 2
Cc1ccc(-n2c(SCC(=O)Nc3cc(C)on3)nc3c([nH]c4ccccc43)c2=O)cc1 | -1 | 0 | -4 | 1
O=C1c2ccccc2C(=O)N1/N=C/c1ccc(O)c(O)c1O | · | 0 | · | 65*
O=C(CN1C(=O)NC2(CCCCCCC2)C1=O)Nc1ccc(Br)cc1Br | 0 | 0 | -4 | 2
CCCCC(CC)C(=O)Oc1ccc(O)c(C(C)(C)C)c1 (configuration not stated) | 1 | -1 | 4 | 9.2*
COc1ccc2nc(N3CCCCC3)c(/C=C3\SC(=S)NC3=O)cc2c1 | 1 | 0 | 4 | 6.6*
O=C(COC(=O)CCc1c[nH]c(=O)[nH]1)Nc1cccc(Cl)c1 | 1 | 0 | 7 | 11*
CC(C)(C)N1C(=O)Cc2c1nc(N)c1c(N)nc(N3CCCCC3CO)c(C#N)c21 (configuration not stated) | · | 0 | · | 20*
CCOc1ccc(/C(O)=C2/C(=O)C(=O)N(CCOCCO)C2c2cccnc2)cc1 (configuration not stated) | 9.0* | -1 | -5 | -4
CC(COc1ccccc1C#N)CN1CCC(C(O)(c2ccccc2)c2ccccc2)CC1 (configuration not stated) | · | · | 3 | ·
O=C(O)c1ccc2c(c1)[C@@H]1C=CC[C@@H]1[C@H](c1ccccn1)N2 | -1 | 1 | -3 | 21*
CCOC(=O)[C@@]12CCCC=C1N(CCc1ccc(Cl)cc1)C(=O)[C@H]2CC(=O)NCc1ccc(OC)c(OC)c1 | · | · | -1 | ·
SMILES | PG9 binder | TbMetRS inhib | Rev-erbA mod | Rin1 Abl inh
COc1ccc(C2CC(c3ccccc3O)=NN2C(=O)c2ccccc2)cc1OC (configuration not stated) | -1 | -1 | -2 | 4
O=c1cc2oc3cc(O)c(O)cc3c(-c3ccccc3O)c-2cc1O | · | 1 | · | 67*
Cc1cc(C)cc(-n2nnnc2-c2cn(C)nc2C(F)(F)F)c1 | -1 | -1 | 3 | 7.5*
Nc1ccc(N)c(C(=O)O)c1 | · | 1 | · | 13*
CCOC(=O)c1nnn(CC(=O)Nc2ccccc2)c1C(=O)OCC | -2 | 0 | 5 | -1
CN1CCN(C(c2ccc(Cl)cc2)c2cc(Cl)c3cccnc3c2O)CC1 (configuration not stated) | -2 | 0 | -6 | 3
